From ChEMBL document CHEMBL1134664, “Influence of polyamine architecture on the transport and topoisomerase II inhibitory properties of polyamine DNA-intercalator conjugates” (J Med Chem, 2001)

Assays:
L1210 [1] = experiment: Cytotoxicity against murine leukemia (L1210) cells was determined at 47h; assay type: functional, cell-based; details: Mus musculus, L1210, 47 h
Method in brief: (§1)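 L1210 murine leukemia cells in early to mid log phase (under 5% trypan blue positive before the start) were grown at 37 °C in 5% CO2 in 96-well plates with increasing drug concentrations for the stated time. A methotrexate positive control was included in every trial. Viability was read by colorimetric NAD(P)H-dependent formazan production, and the IC50 was taken from this.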

L1210 [2] = experiment: Cytotoxicity against murine leukemia (L1210) cells was determined at 94h; assay type: functional, cell-based; details: Mus musculus, L1210, 94 h; method in brief: as §1

`NCCCN(CCCCNc1c2ccccc2nc2ccccc12)CCCCN(CCCN)CCCCNc1c2ccccc2nc2ccccc12` showed an IC50 (L1210 [1]) of 40 µM and an IC50 (L1210 [2]) of 74 µM.
In the case of `NCCCN(CCCCNCc1c2ccccc2cc2ccccc12)CCCCN(CCCN)CCCCNCc1c2ccccc2cc2ccccc12`, the IC50 (L1210 [1]) is reported as 44 µM and the IC50 (L1210 [2]) is reported as 61 µM.
In the case of `NCCCNCCCCN(CCCN)CCCCNc1ccnc2cc(Cl)ccc12`, the IC50 (L1210 [1]) is reported as > 100 µM and the IC50 (L1210 [2]) is reported as > 100 µM.
`NCCCN(CCCCCNCc1c2ccccc2cc2ccccc12)CCCCN(CCCN)CCCCCNCc1c2ccccc2cc2ccccc12` was tested, and the IC50 (L1210 [1]) was 18 µM and the IC50 (L1210 [2]) was 25 µM.
Compound `NCCCCN(CCCN)CCCCCNCc1c2ccccc2cc2ccccc12` has an IC50 (L1210 [1]) of 7 µM and an IC50 (L1210 [2]) of 5 µM.
`NCCCCN(CCCN)CCCCNCc1c2ccccc2cc2ccccc12` gave an IC50 (L1210 [1]) of 13 µM and an IC50 (L1210 [2]) of 6 µM.
In the case of `NCCCNCCCCN(CCCN)CCCCNc1c2ccccc2nc2ccccc12`, the IC50 (L1210 [1]) is reported as 23 µM and the IC50 (L1210 [2]) is reported as 17 µM.
In the case of `NCCCCN(CCCN)CCCCCNc1c2ccccc2nc2ccccc12`, the IC50 (L1210 [1]) is reported as > 100 µM and the IC50 (L1210 [2]) is reported as > 100 µM.
`NCCCCN(CCCN)CCCCNc1c2ccccc2nc2ccccc12` was tested, and the IC50 (L1210 [1]) was 75 µM and the IC50 (L1210 [2]) was 55 µM.
For `NCCCN(CCCCCNc1c2ccccc2nc2ccccc12)CCCCN(CCCN)CCCCCNc1c2ccccc2nc2ccccc12`, the IC50 (L1210 [1]) was 17 µM and the IC50 (L1210 [2]) was 23 µM.
`CCCCNc1c2ccccc2nc2ccccc12` was tested, and the IC50 (L1210 [1]) was 2 µM and the IC50 (L1210 [2]) was 2 µM.
